# Test results as given in ChEMBL document CHEMBL1147589, “Abeta aggregation inhibitors. Part 1: Synthesis and biological activity of phenylazo benzenesulfonamides” (Bioorg Med Chem Lett, 2004).
# Assays:
# [1] = species on record: Rattus norvegicus; test: Effective concentration required to inhibit A-beta-40 fibril formation […]; format: functional
# In short: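 Thioflavin-T binding assay of Aβ40 aggregation. Aβ40 (25) was incubated with the compound at various concentrations in 50 mM TBS, pH 7.4, at 37 °C for 2 days. Fluorescence was read at Ex 450/Em 482 and scaled to Aβ40 alone (100%). EC50 is the concentration inhibiting aggregation by 50%. Values are averages of three separate experiments.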
# [2] = species on record: Rattus norvegicus; test: Evaluated for neurotoxicity by inhibition of neuron viability in rat cortical neurons expressed as IC50; format: functional
# In short: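 Cortical neurons were incubated with the compound at various concentrations, and viability was measured by MTT reduction with OD at 600 nm on an ELISA reader. IC50 is the concentration inhibiting neuron viability by 50%. Values are averages of three separate experiments.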
# [3] = Therapeutic index expressed as the ratio of IC50 to EC50; settings: rat; read-out: Therapeutic index
# In short: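 Therapeutic index = IC50/EC50. IC50 is the concentration inhibiting neuron viability by 50% in the MTT reduction assay on cortical neurons. EC50 is the concentration inhibiting Aβ40 aggregation by 50% in the thioflavin-T assay (25 Aβ40, TBS pH 7.4, 37 °C, 2 days). Both were determined at various compound concentrations in three separate experiments.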
smiles,measurement,setting,value
Nc1ccc(/N=N/c2ccc(S(N)(=O)=O)cc2)cc1,EC50,[1],100 µM
same,IC50,[2],> 100 µM
CSc1cc(N)ccc1/N=N/c1ccc(S(N)(=O)=O)cc1,EC50,[1],56.8 µM
same,IC50,[2],> 100 µM
same,selectivity ratio,[3],> 1.76
NS(=O)(=O)c1ccc(/N=N/c2ccc(NCS(=O)(=O)O)cc2)cc1,EC50,[1],77.2 µM
same,IC50,[2],> 100 µM
same,selectivity ratio,[3],> 1.29
CCN(CC)CCNc1ccc(/N=N/c2ccc(S(N)(=O)=O)cc2)c2ccccc12,EC50,[1],15.1 µM
same,IC50,[2],22.1 µM
same,selectivity ratio,[3],1.47
CN(C)c1ccc(/N=N/c2ccc(S(N)(=O)=O)cc2)cc1,EC50,[1],12.9 µM
same,IC50,[2],> 100 µM
same,selectivity ratio,[3],> 7.75
